Screening results as filed in PubChem BioAssay.
This is a sample that favours compounds with a hit; in the whole collection about 1.6% have one here.
PG9 binder = binders of HIV-1 gp120 antibody PG9, primary screen, biochemical, TR-FRET; 360,000 tested, 0.43% active; TR-FRET gp120-PG9 antibody binding; AID 624416, 2012; HIV-1 gp120 / PG9 antibody interaction; inhibition, % at 6.7 µM; in the data active = inhibition above about 8.5%
PKA-R1A activ = activators of PKA-R1A holoenzyme, primary screen, biochemical, fluorescence polarization, Cy5-IP20, bovine R1A, mouse PKAc. cAMP-dependent protein kinase type I-alpha regulatory subunit (Bos taurus) + …. PKA-R1A dissociation; scaled: DMSO 0%, 113 µM cGMP 100%. activation, % at 11.4 µM. 340,000 tested, 0.083% active;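 active = percent activation above the mean of all tested compounds plus 3 SD, cut at about 19% in these data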;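 note: higher means more PKAc released from R1A so a rise in polarization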
NR2E3 ag-1 = inhibitors of NR2E3-RetCOR corepressor binding, primary screen, NR2E3 agonist project, biochemical, TR-FRET, GST-NR2E3, biotin-RetCOR. inhibition of corepressor binding, % at 4.78 µM. 320,000 tested, 0.12% active. Photoreceptor-specific nuclear receptor (Homo sapiens), Q9Y5X4. 1536-well;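 active = percent inhibition above the cutoff of mean plus 3 SD of all tested compounds, set per screening campaign, cut at about 20% in these data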
Target sequence (Q9Y5X4 whole entry, looked up): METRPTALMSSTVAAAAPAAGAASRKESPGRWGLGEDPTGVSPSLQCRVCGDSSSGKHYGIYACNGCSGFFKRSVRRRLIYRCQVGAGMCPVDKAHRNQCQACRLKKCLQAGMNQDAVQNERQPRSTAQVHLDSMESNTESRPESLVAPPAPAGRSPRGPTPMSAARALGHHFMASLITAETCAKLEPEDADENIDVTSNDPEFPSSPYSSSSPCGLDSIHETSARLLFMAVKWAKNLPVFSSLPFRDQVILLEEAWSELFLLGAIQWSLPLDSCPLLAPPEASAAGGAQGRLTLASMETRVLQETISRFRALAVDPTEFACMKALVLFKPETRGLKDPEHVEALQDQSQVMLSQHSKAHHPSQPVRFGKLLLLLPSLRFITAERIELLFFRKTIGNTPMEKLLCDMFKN
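Material: NR2E3–RetCOR corepressor complex / Amount: 1.35 nM GST-NR2E3 / Medium: Tris pH 7.5 / Compound: single nominal compound dose of 4.8 µM / Incubation: 5 h at 4 °C / Technique: TR-FRET, Eu(K)-anti-GST donor, streptavidin-D2 acceptor, ex 340, em 617/671 nm / Read-out basis: percent loss of FRET ratio relative to control wells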
NR1D1 modulator = modulators of Rev-erb alpha DNA binding, primary screen, biochemical, FITC-DNA, fluorescence polarization, uHTS; Nuclear receptor subfamily 1 group D member 1 (Homo sapiens), P20393; Rev-erbα–FITC-DNA binding, 90 min; activity, % at 10 µM; 370,000 tested, 0.79% active;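 active = activity above about 14%, limit read from the data; passing the limit was not always enough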
PKA-R2B act = activators of PKA-R2B holoenzyme, primary screen, biochemical, fluorescence polarization, Cy5-IP20, human; cAMP-dependent protein kinase catalytic subunit beta (Homo sapiens) + cAMP-dependent …; PKA-R2B holoenzyme dissociation; R2B truncated from residue 108, S112A mutant; 0% DMSO only, 100% 113 µM cGMP; activation, % at 11.4 µM; 340,000 tested, 0.079% active; AID 504700, 2011;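 active = activation above a cutoff set at the mean over all compounds plus 3 SD, cut at about 18% in these data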;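 note: higher means more holoenzyme dissociation and a rise in polarization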
NR2E3 ag-2 = NR2E3 agonists in two-hybrid cells, primary screen, cell-based, luminescence, CHO-S, Gal4-NCOR/VP16-NR2E3; Photoreceptor-specific nuclear receptor (Homo sapiens), Q9Y5X4; luciferase; inhibition of corepressor binding, % at 3.98 µM; 360,000 tested, 0.35% active; AID 602229, 2012;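 active = inhibition above the mean of all tested compounds plus 3 SD, cut at about 70% in these data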;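 note: higher means lower luciferase signal from less NR2E3 corepressor binding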
NR1D1 mod conf = modulators of Rev-erb alpha DNA binding, confirmation, biochemical, FITC-DNA, fluorescence polarization, single point. shares compounds with NR1D1 modulator. 90 min. activation, % at 25 µM. 3,000 tested, 61% active. AID 1259319, 2017;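 active = activation at or above a set limit, or at least 3 SD above the negative control mean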
RORg counter = modulation of RORgamma DNA binding, dose response, counter-screen for Rev-erb alpha modulator project, biochemical, fluorescence polarization, FITC-DNA. IC50, µM. 910 tested, 8% active. purified RORgamma protein-FITC-DNA binding. shares compounds with NR1D1 modulator;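 active = Compounds whose fitted half-maximal concentration for disrupting protein-DNA binding is below 10 micromolar; the record names Rev-erb in its text, so the target is in doubt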
Numbers stand for hits; n = inactive; x = no result shown.

SMILES	PG9 binder	PKA-R1A activ	NR2E3 ag-1	NR1D1 modulator	PKA-R2B act	NR2E3 ag-2	NR1D1 mod conf	others
CCc1ccc(Nc2n[n+](-c3ccccc3)c(-c3ccc(OCc4ccccc4)cc3)s2)cc1	n	n	n	16	n	n	n
CCOC(=O)C1Nc2ccc(C(F)(F)F)cc2C2c3ccccc3CC12 (configuration not stated)	n	n	n	36	n	n	n
Cc1cc(C)c(Cn2c3ccccc3c3cnn(CC(=O)NCc4ccccn4)c(=O)c32)c(C)c1	n	n	n	39	n	n	18
Cc1cc(=O)oc2cc(NC(=O)c3cccc(F)c3)ccc12	n	n	n	50	n	n	60	RORg counter=n
N#Cc1cnn2c1nc(N1CCCCC1)c1ccccc12	n	n	n	32	n	n	n
COc1ccccc1CCn1cnc(-c2ccc(Br)cc2)c1CC(C)C	n	x	x	n	x	x	x
Cc1c(N=C2N=C(NC(=O)c3ccc(F)cc3)c3ccccc32)c(=O)n(-c2ccccc2)n1C	n	n	n	92.1	n	n	50.8
Cc1ccc(-n2c(SCc3nc4ccccc4[nH]3)nnc2-c2ccccn2)cc1	x	x	x	n	x	x	x
COC(=O)c1ccc(C23CC4(C2)[C@H](CN(Cc2cccnc2)[C@@H]4c2ccccc2)C3c2ccccc2)cc1 (some centres not stated)	n	n	n	n	n	n	x
Cc1ccc(NS(=O)(=O)c2ccc3c(c2)n(C)c(=O)n3C)cc1	x	n	n	x	n	n	x
CCSc1nc2cc(C(=O)OC)ccc2c(=O)n1CC	n	n	n	n	n	n	x
CCOC(=O)c1ccc(Oc2cn[nH]c2-c2ccc(O)cc2O)cc1	n	n	n	n	n	n	x
CC1=NN(c2ccccc2)C(=O)/C1=C/C=C/C=C/N(C)C	n	n	n	51	n	n	53
CC(COc1ccccc1)CN1CCC(C(O)(c2ccccc2)c2ccccc2)CC1 (configuration not stated)	x	x	x	n	x	x	x
Cc1ccc(OCC(=O)O/N=C(\N)c2ccncc2)cc1C	n	n	n	22	n	n	n
CCN(CC(=O)Nc1c(F)cccc1F)C(=O)c1cc(S(=O)(=O)N(CC)CC)ccc1N1CCCCC1	n	n	n	n	n	n	x
c1ccc(N(c2ccccc2)c2nc(N3CCCC3)nc(-n3ccnc3)n2)cc1	n	n	n	37	n	n	58	RORg counter=8.5
NC(=O)c1cccc(-c2coc3c(C(=O)NCCc4ccccc4)cccc23)c1	n	x	x	n	x	n	x
CCCCn1c(SCC(=O)Nc2cc(C)on2)nc2ccccc2c1=O	n	n	n	43	n	n	n
Cc1ccc2nc(N3CCN(C)CC3)c(C#N)cc2c1	n	n	n	n	n	n	x
Cc1ccc(-c2nn(C)c(=O)c3ccccc23)cc1S(=O)(=O)N1CCCC1	n	n	n	26.3	n	n	36.0	RORg counter=n
CCc1nn(CC(=O)NCCCc2ccccc2)c(=O)c2cc3c(OC)cccc3n12	n	n	n	31	n	n	n
C=CCOC(=O)C1=C(C)N=c2sc(=C3C(=O)N(CC(=O)O)c4ccccc43)c(=O)n2C1c1ccc(OC)cc1 (configuration not stated)	x	x	x	n	x	x	x
Cc1cc(C)cc(NC(=S)/C(=C(\[O-])c2ccc(Cl)cc2Cl)[n+]2ccc(C(C)(C)C)cc2)c1	n	n	n	36	n	n	31	RORg counter=7.9
CC(=O)c1cc2c(cc1N/C(=N/S(=O)(=O)c1ccccc1)c1ccc(Cl)cc1)OCO2	n	n	n	90	n	n	48	RORg counter=n
SMILES	PG9 binder	PKA-R1A activ	NR2E3 ag-1	NR1D1 modulator	PKA-R2B act	NR2E3 ag-2	NR1D1 mod conf	others
CCOC(=O)[C@@]12CN(C(=O)OC(C)(C)C)CC=C1N(Cc1ccc(OC)cc1)C(=O)[C@H]2CC(=O)NCCCCc1ccccc1	x	x	x	n	x	x	x
Cc1cc(NC(=O)c2cccc(C(=O)Nc3cc(C)on3)n2)no1	n	n	n	21.5	n	n	16.5
OCCN1C[C@@H](O)[C@@H](O)C(O)C1CO (some centres not stated)	x	x	x	n	x	x	x
COc1ccc(CNC(=O)CS(=O)(=O)Cc2nc(-c3cccc(OC)c3)oc2C)cc1	n	n	n	25	n	n	22
CCOC(=O)C1=Nc2cccc3c(O)ccc1c23	n	x	x	n	x	x	x
Cc1[nH]c2ccccc2c1CC(=O)Nc1ccc(Nc2cccnc2)c(-c2ccc(OC(F)(F)F)cc2)c1	n	x	x	n	x	x	x
COCc1[nH]nc2c1C(c1ccc3c(c1)OCO3)N(Cc1ccccc1)C2=O (configuration not stated)	n	x	x	n	x	x	x
CCN(CC)c1ccc(/C=C(/C#N)c2nc3ccccc3[nH]2)c(OC(C)C)c1	n	n	n	39.1	n	n	46.0	RORg counter=n
COc1cc(NC(=O)c2ccccc2)c(C)cc1NC(=O)CSc1nnc(-c2ccccc2F)n1-c1ccc(C)cc1	x	x	x	n	x	x	x
COc1ccc(OC)c(C(=O)CSc2nc3c(c(=O)n(C)c(=O)n3C)n2C(C)C)c1	n	n	x	37	n	n	n
CC(=O)Nc1ccc2[nH]c3ccccc3c2c1	n	n	n	n	n	n	x
Cc1ccc(-c2nc3cc(Br)cnc3nc2-c2ccc(C)cc2)cc1	n	n	n	26	n	n	n
COc1ccc2cc(C#N)c(Nc3cccc(F)c3)nc2c1	n	n	n	55	n	n	42	RORg counter=n
COc1ccc(NC(=O)CSc2nnc(-c3cccs3)n2N)c(OC)c1	n	n	n	12.8	n	n	n
C=NC(C(=O)N[C@H]1C(=O)N2C1SC(C)(C)C2C(=O)O)c1ccccc1 (some centres not stated)	x	x	x	n	x	x	x
CCC(C)NC(=O)CNc1nnnn1-c1ccccc1 (configuration not stated)	x	x	x	n	x	x	x
C=CCc1c(C)nc(-c2ccccc2)nc1Nc1ccccc1O	n	n	n	n	n	n	x
COc1ccc(NC(=O)c2sc3ncnc(N4CCN(c5ccccn5)CC4)c3c2C)cc1Cl	n	n	n	28.3	n	n	20.3
COc1ccc2nc(C)cc(N3CCN(S(=O)(=O)c4ccccc4F)CC3)c2c1	n	n	n	n	n	n	x
